In ChEMBL document CHEMBL2029305, “N-Acyl and N-sulfonyloxazolidine-2,4-diones are pseudo-irreversible inhibitors of serine proteases” (Bioorg Med Chem Lett, 2012):
The source made the active and inactive calls. The calls are words filed in the database; no cut-off is given here.

Columns and labels:
[1] = biological target: T1, Neutrophil elastase (Homo sapiens, UniProt P08246); test: Inhibition of human neutrophil elastase using chromogenic substrate (N-MeOSuc-Ala-Ala-Pro-Val-p-nitroanilide after 120 mins
T1 sequence (P08246 whole entry): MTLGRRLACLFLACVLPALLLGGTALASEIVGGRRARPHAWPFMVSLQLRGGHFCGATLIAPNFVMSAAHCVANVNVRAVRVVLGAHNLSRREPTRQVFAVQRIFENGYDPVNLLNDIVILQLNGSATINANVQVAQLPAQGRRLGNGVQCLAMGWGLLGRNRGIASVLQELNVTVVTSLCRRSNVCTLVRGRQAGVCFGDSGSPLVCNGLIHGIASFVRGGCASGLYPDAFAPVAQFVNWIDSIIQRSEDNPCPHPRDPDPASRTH

[2] = Half life of the compound in phosphate buffer at pH 7.4; format: physicochemical
Summary of the method: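 Hydrolysis in phosphate buffer, pH 7.4, at 37 °C; half-life in min.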

[3] = species: Sus scrofa; test: Inhibition of porcine pancreatic elastase using N-Suc-(L-Ala)3-p-nitroaniline at 300 molar excess
Summary of the method: (§1)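 Pre-incubation of PPE with 300- or 600-fold molar excess of inhibitor; residual activity measured with N-Suc-(L-Ala)3-p-nitroanilide.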

[4] = species: Sus scrofa; test: Inhibition of porcine pancreatic elastase using N-Suc-(L-Ala)3-p-nitroaniline assessed as remaining activity at 2.5 to 500 uM after 15 mins
Summary of the method: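 PPE (5 µM) with inhibitor 2.5–500 µM in pH 7.25 HEPES, 15 min incubation; aliquots assayed for remaining activity (vt/v0) versus [I]/[E]0 ratio to estimate equivalents needed for inactivation.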

[5] = species: Sus scrofa; test: Inhibition of porcine pancreatic elastase using N-Suc-(L-Ala)3-p-nitroaniline at 50 to 500 uM; settings: TDE = time-dependent effect
[6] = species: Sus scrofa; test: Inhibition of porcine pancreatic elastase using N-Suc-(L-Ala)3-p-nitroaniline
[7] = Drug degradation in CD3ONa/CD3OD solution assessed as 2-(methoxycarbonyloxy)propan-2-yl 4-methoxybenzoylcarbamate formation at room temperature for 15 mins by 1H-NMR analysis in the presence of sodium methoxide; format: physicochemical; settings: 0.25 h
[8] = Drug degradation in methanol assessed as methyl 4-methoxybenzoate formation at room temperature for 10 mins by TLC analysis in the presence of sodium methoxide; format: physicochemical
[9] = Drug degradation in CD3ONa/CD3OD solution assessed as methyl 4-methoxybenzoate formation at room temperature after 15 mins by 1H-NMR analysis in the presence of sodium methoxide; format: physicochemical; settings: 0.25 h
[10] = biological target: T2, Cathepsin G (Homo sapiens, UniProt P08311); test: Inhibition of cathepsin G using Suc-Ala-Ala-Pro-Phe-p-nitroanilide as substrate after 30 mins
T2 sequence (P08311 whole entry): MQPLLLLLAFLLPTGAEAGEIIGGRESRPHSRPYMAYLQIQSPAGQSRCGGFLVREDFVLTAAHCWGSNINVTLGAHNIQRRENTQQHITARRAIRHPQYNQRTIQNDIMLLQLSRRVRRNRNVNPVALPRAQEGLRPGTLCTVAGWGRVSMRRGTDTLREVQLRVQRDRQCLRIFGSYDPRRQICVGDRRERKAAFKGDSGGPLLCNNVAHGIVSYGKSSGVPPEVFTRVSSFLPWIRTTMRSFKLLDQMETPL

[11] = Drug degradation in methanol assessed as 2-(methoxycarbonyloxy)propan-2-yl 4-methoxybenzoylcarbamate formation at room temperature for 10 mins by TLC analysis in the presence of sodium methoxide; format: physicochemical
[12] = species: Sus scrofa; test: Inhibition of porcine pancreatic elastase using N-Suc-(L-Ala)3-p-nitroaniline at 600 molar excess; summary of the method: as §1

IC50 [1] [µM] | half-life [2] [min] | inhibition [3] | Activity [4] [%] | inhibition [5] | inhibition [6] | also measured | SMILES
> 500 | 38.7 | inactive |  |  |  |  | CC1OC(=O)N(c2ccc([N+](=O)[O-])cc2)C1=O (stereo not drawn)
> 500 |  | inactive |  |  |  |  | COc1ccc(N2C(=O)OC(C)(C)C2=O)cc1
15.6 |  |  | < 20 | tde | Dose-dependent effect |  | COc1ccc(C(=O)N2C(=O)OC(c3ccccc3)C2=O)cc1 (stereo not drawn)
10.2 | 16.7 |  | < 20 | tde | Dose-dependent effect | Drug degradation [7]: Active; Drug degradation [8]: Active; Drug degradation [9]: Active; IC50 [10]: 14.2 µM; Drug degradation [11]: Active | COc1ccc(C(=O)N2C(=O)OC(C)(C)C2=O)cc1
> 500 |  |  |  |  |  | inhibition [12]: inactive | CC1OC(=O)N(Cc2ccccc2)C1=O (stereo not drawn)
> 500 |  |  | < 20 | tde | Dose-dependent effect |  | COc1ccc(C(=O)N2C(=O)OC(C)C2=O)cc1 (stereo not drawn)
2.6 | 6.86 |  | < 20 | tde | Dose-dependent effect |  | Cc1ccc(S(=O)(=O)N2C(=O)OC(C)(C)C2=O)cc1
15.6 |  |  |  | tde | Dose-dependent effect | IC50 [10]: 2.1 µM | CC1(C)OC(=O)N(Cc2ccccc2)C1=O
> 500 |  | inactive |  |  |  |  | CC1(C)OC(=O)N(c2ccc([N+](=O)[O-])cc2)C1=O
> 500 |  |  |  |  |  | inhibition [12]: inactive | COc1ccc(N2C(=O)OC(C)C2=O)cc1 (stereo not drawn)
